Reference: ChEMBL document CHEMBL1125740, “Heterocyclic quinones. 17. A new in vivo active antineoplastic drug: 6,7-bis(1-aziridinyl)-4-[[3-(N,N-dimethylamino)propyl]amino]-5,8- quinazolinedione” (J Med Chem, 1991)
Values joined by “and” are separate entries in the source; they are usually repeats but may differ in a detail not shown here. Equal values may be shown once.

What was measured:
[1] = system: L1210; assay: Inhibitory activity against L1210 cell growth; type: functional, cell-based; conditions: Mus musculus
Method in brief: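 L1210 cells were grown in RPMI 1640 with 2 mM glutamine and 20% heat-inactivated horse serum at 37 °C under 5% CO2. Drug was added in DMSO (0.5% final) to exponential cells seeded at 0.8×10^5 cells/mL. Coulter counts were done in triplicate at 48 h. IC50 was taken from a regression of probit % growth inhibition against log dose, from one experiment.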

[2] = system: P388; assay: (§1) Compound was evaluated in vivo for antitumor activity after intraperitoneal administration against P388 (1303) for % increase in life span at an optimal dose of 1 mg/kg/injection; type: functional; conditions: Mus musculus, P388, ip
[3] = system: P388; assay: (§2) Compound was evaluated in vivo for antitumor activity after intraperitoneal administration against P388 (1303) for median day of death at an optimal dose of 1 mg/kg/injection; type: functional, Mus musculus
[4] = system: P388; assay: as §1; type: functional; conditions: Mus musculus, P388, ip; remark: listed apart in the source
[5] = system: P388; assay: (§3) Compound was evaluated in vivo for antitumor activity after intraperitoneal administration against P388 (1303) for change in body weight at an optimal dose of 1 mg/kg/injection; type: functional, Mus musculus
[6] = system: P388; assay: (§4) Compound was evaluated in vivo for antitumor activity after intraperitoneal administration against P388 (1303) for mortality range at an optimal dose of 1 mg/kg/injection; type: functional, Mus musculus
[7] = system: P388; assay: Compound was evaluated in vivo for antitumor activity after intraperitoneal administration against P388/L-PAM for total dose at an optimal dose of 1 mg/kg/injection; type: functional, Mus musculus
[8] = system: P388; assay: as §2; type: functional, Mus musculus; remark: listed apart in the source
[9] = system: P388; assay: as §3; type: functional, Mus musculus; remark: listed apart in the source
[10] = system: P388; assay: Compound was evaluated in vivo for antitumor activity after intraperitoneal administration against P388 (1303) for total dose at an optimal dose of 1 mg/kg/injection; type: functional, Mus musculus
[11] = system: P388; assay: (§5) Compound was evaluated in vivo for antitumor activity after intraperitoneal administration against P388 (1303) for tumor free survivors at an optimal dose of 1 mg/kg/injection; type: functional, Mus musculus
[12] = system: P388; assay: as §4; type: functional, Mus musculus; remark: listed apart in the source
[13] = system: P388; assay: as §5; type: functional, Mus musculus; remark: listed apart in the source
[14] = system: Mus musculus; assay: Compound was evaluated in vivo for antitumor activity against colon adenocarcinoma after injecting the compound intraperitoneally for total dose.; type: functional
[15] = system: Mus musculus; assay: Compound was evaluated in vivo for antitumor activity against colon adenocarcinoma after injecting the compound intraperitoneally for median tumor burden; type: functional
[16] = system: Mus musculus; assay: Compound was evaluated in vivo for antitumor activity against colon adenocarcinoma after injecting the compound intraperitoneally for percent T/C; type: functional
[17] = system: Mus musculus; assay: Compound was evaluated in vivo for antitumor activity against colon adenocarcinoma after injecting the compound intraperitoneally for optimal dose; type: functional
[18] = system: Mus musculus; assay: Compound was evaluated in vivo for antitumor activity against colon adenocarcinoma after injecting the compound intraperitoneally for toxicity related death.; type: functional
[19] = system: P388; assay: Compound was evaluated in vivo for antitumor activity after intraperitoneal administration against P388/L-PAM(12) for total dose at an optimal dose of 5 mg/kg/injection; type: functional, Mus musculus
[20] = system: P388; assay: (§6) Compound was evaluated in vivo for antitumor activity after intraperitoneal administration against P388/L-PAM(14) for % increase in life span at an optimal dose of 5 mg/kg/injection; type: functional; conditions: Mus musculus, P388, ip
[21] = system: P388; assay: (§7) Compound was evaluated in vivo for antitumor activity after intraperitoneal administration against P388/L-PAM(14) for tumor free survivors at an optimal dose of 5 mg/kg/injection; type: functional, Mus musculus
[22] = system: P388; assay: as §6; type: functional; conditions: Mus musculus, P388, ip; remark: listed apart in the source
[23] = system: P388; assay: Compound was evaluated in vivo for antitumor activity after intraperitoneal administration against P388 (1313) for total dose at an optimal dose of 5 mg/kg/injection; type: functional, Mus musculus
[24] = system: P388; assay: Compound was evaluated in vivo for antitumor activity after intraperitoneal administration against P388/L-PAM(12) for tumor free survivors at an optimal dose of 1 mg/kg/injection; type: functional, Mus musculus
[25] = system: P388; assay: Compound was evaluated in vivo for antitumor activity after intraperitoneal administration against P388/L-PAM(12) for % increase in life span at an optimal dose of 1 mg/kg/injection; type: functional; conditions: Mus musculus, P388, ip
[26] = system: P388; assay: Compound was evaluated in vivo for antitumor activity after intraperitoneal administration against P388/L-PAM(14) for median day of death at an optimal dose of 5 mg/kg/injection; type: functional, Mus musculus
[27] = system: P388; assay: Compound was evaluated in vivo for antitumor activity after intraperitoneal administration against P388 (1303) for mortality range at an optimal dose of 5 mg/kg/injection; type: functional, Mus musculus
[28] = system: P388; assay: Compound was evaluated in vivo for antitumor activity after intraperitoneal administration against P388 (1303) for tumor free survivors at an optimal dose of 5 mg/kg/injection; type: functional, Mus musculus
[29] = system: P388; assay: Compound was evaluated in vivo for antitumor activity after intraperitoneal administration against P388 (1303) for change in body weight at an optimal dose of 5 mg/kg/injection; type: functional, Mus musculus
[30] = system: P388; assay: Compound was evaluated in vivo for antitumor activity after intraperitoneal administration against P388/L-PAM(12 for change in body weight at an optimal dose of 1 mg/kg/injection; type: functional, Mus musculus
[31] = system: P388; assay: Compound was evaluated in vivo for antitumor activity after intraperitoneal administration against P388 (1303) for median day of death at an optimal dose of 5 mg/kg/injection; type: functional, Mus musculus
[32] = system: P388; assay: (§8) Compound was evaluated in vivo for antitumor activity after intraperitoneal administration against P388/L-PAM(14) for mortality range at an optimal dose of 5 mg/kg/injection; type: functional, Mus musculus
[33] = system: P388; assay: as §7; type: functional, Mus musculus; remark: listed apart in the source
[34] = system: P388; assay: Compound was evaluated in vivo for antitumor activity after intraperitoneal administration against P388/L-PAM(14) for total dose at an optimal dose of 5 mg/kg/injection; type: functional, Mus musculus
[35] = system: P388; assay: Compound was evaluated in vivo for antitumor activity after intraperitoneal administration against P388 (1303) for % increase in life span at an optimal dose of 5 mg/kg/injection; type: functional; conditions: Mus musculus, P388, ip
[36] = system: P388; assay: (§9) Compound was evaluated in vivo for antitumor activity after intraperitoneal administration against P388/L-PAM(14) for change in body weight at an optimal dose of 5 mg/kg/injection; type: functional, Mus musculus
[37] = system: P388; assay: as §9; type: functional, Mus musculus; remark: listed apart in the source
[38] = system: P388; assay: Compound was evaluated in vivo for antitumor activity after intraperitoneal administration against P388 (1303) for total dose at an optimal dose of 5 mg/kg/injection; type: functional, Mus musculus
[39] = system: P388; assay: Compound was evaluated in vivo for antitumor activity after intraperitoneal administration against P388/L-PAM(12 for median day of death at an optimal dose of 1 mg/kg/injection; type: functional, Mus musculus
[40] = system: P388; assay: as §8; type: functional, Mus musculus; remark: listed apart in the source
[41] = system: P388; assay: Compound was evaluated in vivo for antitumor activity after intraperitoneal administration against P388/L-PAM(12 for mortality range at an optimal dose of 5 mg/kg/injection; type: functional, Mus musculus

CCN(CC)CCCC(C)Nc1ncnc2c1C(=O)C(OC)=CC2=O (configuration not stated)
IC50 [1]: 0.435 µg/mL and 1.26 µM

CN(CCCNc1ncnc2c1C(=O)C(N1CC1)=C(N1CC1)C2=O)CCCNc1ncnc2c1C(=O)C(N1CC1)=C(N1CC1)C2=O
IC50 [1]: 4.8 nM

CCN(CC)CCCNc1ncnc2c1C(=O)C(OC)=CC2=O
IC50 [1]: 0.393 µg/mL and 1.24 µM

COC(=O)CNc1ncnc2c1C(=O)C(OC)=CC2=O
IC50 [1]: 1.2 µg/mL and 4.26 µM

CN(C)CCCNc1ncnc2c1C(=O)C(N1CCCCC1)=CC2=O
IC50 [1]: 0.406 µg/mL and 1.17 µM

COC1=CC(=O)c2ncnc(NCCN(C)C)c2C1=O
IC50 [1]: 0.316 µg/mL and 1.14 µM

COC(=O)C(CC(C)C)NC(=O)C(CC(C)C)Nc1ncnc2c1C(=O)C(OC)=CC2=O (configuration not stated)
IC50 [1]: 0.581 µg/mL and 1.3 µM

COC1=CC(=O)c2ncnc(NCCCN(C)C)c2C1=O
IC50 [1]: 0.501 µg/mL and 1.73 µM

COC1=CC(=O)c2ncnc(NCCCn3cnc4c(N)ncnc43)c2C1=O
IC50 [1]: > 10 µg/mL and > 24.6 µM

COC1=CC(=O)c2ncnc(NCCCN(C)CCCNc3ncnc4c3C(=O)C(OC)=CC4=O)c2C1=O
IC50 [1]: 1250 nM

CCCC(=O)OCCNc1ncnc2c1C(=O)C(OC)=CC2=O
IC50 [1]: 0.85 µg/mL and 2.66 µM

COC1=CC(=O)c2ncnc(OCCOCCOCCO)c2C1=O
IC50 [1]: > 10 µg/mL and > 29.6 µM

COC1=CC(=O)c2ncnc(NCCO)c2C1=O
IC50 [1]: 1.78 µg/mL and 7.13 µM

COC(=O)C(Nc1ncnc2c1C(=O)C(OC)=CC2=O)C(C)C (configuration not stated)
IC50 [1]: 0.825 µg/mL and 2.59 µM

CCN(CC)CCNc1ncnc2c1C(=O)C(OC)=CC2=O
IC50 [1]: 0.281 µg/mL and 898 nM

O=C1C(N2CC2)=C(N2CC2)C(=O)c2ncncc21
IC50 [1]: 80 nM

COc1cccc2c1C(=O)c1c(O)c3c(c(O)c1C2=O)C[C@@](O)(C(C)=O)C[C@@H]3O[C@H]1C[C@H](N)[C@H](O)[C@H](C)O1 [DAUNORUBICIN]
ILS at 1 mg/kg [2]: 63%
Median day of death [3]: 19.5
ILS at 1 mg/kg [4]: 79%
Change in body weight [5]: 1.4 g mouse-1
Mortality [6]: 20 days
Total dose [7]: 4 mg/kg
Median day of death [8]: 18
Change in body weight [9]: 0.3 g mouse-1
Total dose [10]: 4 mg/kg
Survivors [11]: 0
Mortality [12]: 27 days
Survivors [13]: 0

COc1cccc2c1C(=O)c1c(O)c3c(c(O)c1C2=O)C[C@@](O)(C(=O)CO)C[C@@H]3O[C@H]1C[C@H](N)[C@H](O)[C@H](C)O1 [DOXORUBICIN]
IC50 [1]: 0.028 µg/mL and 48 nM

O=c1[nH]cc(F)c(=O)[nH]1 [FLUOROURACIL]
Total dose [14]: 140 mg/kg
Tumor burden [15]: 60 mg
T/C [16]: 14%
Optimal dose [17]: 70 mg/kg
Toxicity [18]: 0

N[C@@H](Cc1ccc(N(CCCl)CCCl)cc1)C(=O)O [MELPHALAN]
Total dose [19]: 5 mg/kg
ILS at 5 mg/kg [20]: 121%
Survivors [21]: 0
ILS at 5 mg/kg [22]: 14%
Total dose [23]: 5 mg/kg
Survivors [24]: 0
ILS at 1 mg/kg [25]: 15%
Median day of death [26]: 16
Mortality [27]: 34 days
Survivors [28]: 0
Change in body weight [29]: 0.1 g mouse-1
Change in body weight [30]: 0.6 g mouse-1
Median day of death [31]: 24
Mortality [32]: 19 days
Survivors [33]: 0
Total dose [34]: 5 mg/kg
ILS at 5 mg/kg [35]: 118%
Change in body weight [36]: 0.4 g mouse-1
Change in body weight [37]: 0 g mouse-1
Total dose [38]: 5 mg/kg
Median day of death [39]: 15
Mortality [40]: 34 days
Mortality [41]: 31 days
